Compounds with a hit are over-represented: about 3.7% of the library has one in this group of screens.
Yeast growth inh – chemicals that inhibit yeast BB579 growth in restrictive medium (lifespan-shortening candidates); inhibition, % at 10 µM; 0.51% of 140,000 active; S. cerevisiae BB579 growth, OD615, 48 h; AID 804;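 active = inhibition above a set limit, 3 SD over the mean compound inhibition, cut at about 44% in these data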
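controls = amphotericin B 10 µg/mL, positive | assay system = DeaD yeast strain BB579 | schedule = 48 h compound exposure at 30 °C after 4 h preincubation | detection = OD615 turbidity measurement | medium = restrictive CSMM-D medium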
Insulin prom inh – TRM-6 insulin promoter activity inhibition | TRM-6 cells, insulin promoter-eGFP reporter, imaging; reporter expression induced with tamoxifen | inhibition, % at 2 µM | 0.9% of 130,000 active | AID 1273;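 active = inhibition above the mean plus 3 SD, with well images judged a real hit on visual review, cut at about 60% in these data, passing the limit was not always enough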
Yeast lifespan up – extends the lifespan of yeast. 0.68% of 130,000 active. AID 775. inhibition of the nicotinamide effect, % at 10 µM. S. cerevisiae growth with nicotinamide, OD615; deaD strain in restrictive glucose medium;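 active = inhibition above a set limit, placed 3 SD over the median of all compounds, cut at about 26% in these data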;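 note: 0% = nicotinamide-treated wells and 100% = cells grown without nicotinamide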
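Assay system: engineered S. cerevisiae DeaD replicative-lifespan strain, galactose-grown log-phase cells; Buffer or medium: CSMM-D glucose medium, restrictive; Probe or stimulus: nicotinamide 1.5 mM; Compound: single dose 10 µM compound, 0.25% DMSO; Schedule: 4 h preincubation then 48 h treatment at 30 °C; Technique: OD615 measurement.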
HMGR II inh – blocks class II HMG-CoA reductase of Enterococcus faecalis; AID 1066; purified E. faecalis HMGR, NADPH absorbance 340 nm kinetic; 0.41% of 190,000 active; inhibition, % at 10 µM;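 active = inhibition above a set limit, the median over all tested compounds plus 3 SD, cut at about 9.5% in these data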;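 note: enzyme runs in reverse so mevalonate oxidation gives rising NADPH absorbance; 0% = complete reaction with DMSO and 100% = background rate lacking mevalonate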
RAM inhibit – inhibitors of the yeast RAM network | S. cerevisiae dse1pr::URA3 reporter, 5-FOA growth OD615, 2 d; analog-sensitive cbk1-as2 kinase mutant strain | inhibition, % at 50 µM | 1.8% of 190,000 active;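 active = inhibition above a set limit, 3 SD over mean compound inhibition, cut at about 8.4% in these data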;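 note: 0% = DMSO-only wells with no growth and 100% = 10 µM 1-NA-PP1 full growth; inhibition rescues growth on 5-FOA so higher OD means more RAM inhibition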
* = called active by the depositor; i = inactive; nt = no result shown; + = active, no number.

SMILES	Yeast growth inh	Insulin prom inh	Yeast lifespan up	HMGR II inh	RAM inhibit
Cc1c(O)c(S(=O)c2ccccc2)c(=O)n(-c2ccccc2)c1-c1ccccc1 (stereo not given)	-42	-15	61*	-6	4
Cc1ccc2nc(SCc3cccc([N+](=O)[O-])c3)nc(C)c2c1	-27	nt	3	-2	11*
CC(=O)N1CCN(c2ccc(NC(=O)c3ccc4c(c3)OCCO4)cc2)CC1	-8	nt	-8	-1	1
CCCCC(=Nc1ccc(N)cc1)C1=C(O)C(C(=O)OC)C(C)(C)CC1=O (stereo not given)	-62	-30	72*	-4	-1
Fc1ccc2c(c1)/C(=N/Nc1ccccn1)CCS2	nt	nt	nt	-3	0
COc1ccc(S(N)(=O)=O)cc1C(=O)NCCCN1CCN(c2ccc(C)cc2)CC1	-22	42	58*	-4	0
Oc1ccc2ccccc2c1/C=N/c1nc2c(s1)CCCC2	-21	35	33*	-6	6
Cn1nnnc1SCC(=O)Nc1cc(S(=O)(=O)N2CCCC2)ccc1Cl	nt	18	nt	-8	0
O=C1c2ccccc2NC(c2ccc(-c3ccc(Br)cc3)o2)N1O (stereo not given)	94*	-11	-3	7	-1
O=C(Cc1cccs1)Nc1cccc(-c2ccc3nncn3n2)c1	nt	23	nt	-1	8.5*
O=C(O)c1cc2c([nH]c1=O)CCCC2	-30	48	-10	2	2
Cc1ccc(N=Nc2c(N)n(-c3ccccc3)[nH]c2=O)cc1	-14	12	-13	1	4
CCNc1nc(NCC)nc(N/N=C/c2ccc(Br)cc2)n1	nt	nt	nt	-1	0
CCNc1nc(NC(C)C)nc(OCC)n1	-48	72*	-6	-1	1
Cc1ccc(NC(=O)Cn2nnc(-c3ccccc3NC(=O)c3cccs3)n2)cc1	-51	-14	-1	-2	8.4*
COC(=O)CSc1nc2ccc(NC(=O)c3ccccc3C(=O)N3CCOCC3)cc2s1	-32	nt	-5	-11	9.1*
COc1cc2c(cc1OC)CN(C(=S)Nc1c(C)cccc1C)CC2	-29	nt	8	-1	0
Cc1[nH]oc(=O)c1N=Nc1ccccc1	22	19	32*	-3	-1
O=C(CNC(=S)N(Cc1ccccc1)Cc1cccs1)NCc1ccc(F)cc1	nt	0	nt	-7	8.8*
Cn1nnnc1SCCNCc1ccccc1F	29	38	-1	-5	0
O=c1cc(CSc2nnnn2-c2ccccc2)nc2scc(-c3ccccc3)n12	10	34	-7	-5	1
CCN(CC)C(=O)CSc1nc(-c2cccs2)cc(-c2cccs2)c1C#N	-29	-119	nt	-5	8.4*
O=C(N/N=C/c1cc([N+](=O)[O-])ccc1O)C12CC3CC(CC(C3)C1)C2	nt	0	nt	13*	4
CSCCC(NS(=O)(=O)c1ccc(Cl)cc1)C(=O)OCc1c(Cl)cccc1Cl (stereo not given)	-29	-46	14	0	7
Cc1ccc(NC(=O)CSc2nnc(-c3ccncc3)o2)cc1C	nt	nt	nt	2	2
SMILES	Yeast growth inh	Insulin prom inh	Yeast lifespan up	HMGR II inh	RAM inhibit
COCCCNc1c2c3c(cccc3[nH]c1=O)C(=O)c1ccccc1-2	0	nt	35*	2	-1
CCCCNC(=O)NNC(=O)COc1cccc(C)c1C	-19	16	2	0	2
c1ccc(Cn2nnc3c(N4CCc5ccccc5C4)ncnc32)cc1	-40	82*	-10	-3	8
CC(C)NS(=O)(=O)c1ccc(NC(=O)CCc2ccccc2)cc1	-2	14	-12	-1	0
CCOC(=O)c1nn(-c2cccc(OC)c2)c(-c2ccccc2)c1C(=O)c1ccccc1	-54	20	-1	2	6
O=c1c2c3c(sc2nc(NCCO)n1CCc1ccccc1)CCCCC3	-9	-3	-10	-2	6
CCCCn1ccnc1C(=O)c1cccc(S(=O)(=O)N2CC(C)CC(C)C2)c1 (stereo not given)	-42	26	7	-3	8.7*
Cc1ccc(C(=O)CC2(O)C(=O)N(C)c3ccccc32)s1 (stereo not given)	nt	27	nt	14*	3
Cc1[nH]c2ccccc2c1/C=N/Nc1ccccc1[N+](=O)[O-]	nt	nt	nt	-8	8.8*
CCC(=Nc1ccc(N)cc1)C1=C(O)C(C(=O)OC)C(C)(C)CC1=O (stereo not given)	-8	nt	30*	-7	3
O=C(/C=C/c1cc([N+](=O)[O-])ccc1OC(F)F)NCc1ccc(F)cc1	-65	19	-6	-1	8.7*
COc1ccccc1OCCNC(=O)Cc1ccc(Cl)c(Cl)c1	nt	-100	nt	-1	0
S=C(Nc1ccc2nccnc2c1)N1CCOCC1	nt	nt	nt	3	2
Cc1ccc(Cn2c([N+](=O)[O-])cnc2C)cc1	-28	-10	1	-5	1
CCCOc1ccc(/C=N/Nc2cccc([N+](=O)[O-])c2)c(O)c1	-65	nt	-1	-1	8.9*
CCN1CC(CN(C)Cc2cn(-c3ccc(C)cc3)nc2-c2cccc(C)c2)CC1=O (stereo not given)	nt	19	nt	7	1
CCC(C(=O)OCC(=O)Nc1cccc(OC)c1)c1ccccc1 (stereo not given)	nt	73*	nt	5	3
Cn1c(C(=O)OC(C(=O)NCc2ccco2)c2ccncc2)cc2sccc21 (stereo not given)	7	i	-17	-9	1
Cc1ccc(/C=c2\sc3nc(-c4cccs4)nn3c2=O)o1	-10	13	8	-3	9.0*
COc1ccc(Nc2nc3c([nH]2)c(=O)[nH]c(=O)n3C)cc1	nt	-75	nt	-5	2
CS(=O)(=O)N(Cc1ccc(Cl)cc1)c1ccc(C(=O)NCCC2=CCCCC2)cc1	-28	-65	-11	-1	9.8*
CC(=O)Nc1nc(N)n(-c2ccccc2)n1	-6	0	-6	-5	-1
O=C1N=c2ccccc2=C1c1c(O)n(-c2cccc(F)c2)[nH]c1=O	-6	-1	33*	-4	4
Cc1ccc(/C=C2/SC(=S)N(CC(=O)Nc3ncc(Cc4ccc(C)cc4)s3)C2=O)cc1	-48	-23	-10	-1	11*
Cc1ccc(CNC(=O)C(CCC(N)=O)NC(=O)OCc2ccccc2)cc1 (stereo not given)	-6	-5	2	-2	0
SMILES	Yeast growth inh	Insulin prom inh	Yeast lifespan up	HMGR II inh	RAM inhibit
Cc1ccc(OCCn2c(CCCO)nc3ccccc32)cc1	19	-18	-12	-10	1
COc1ccc(CCN(Cc2cc3cc(C)cc(C)c3nc2Cl)C(=O)C2CC2)cc1	-4	nt	-5	-3	11*
CC(C(=O)Nc1ccccc1Oc1ccccc1)c1ccccc1 (stereo not given)	-57	-14	1	2	0
O=C1CCCN2N=C(SCC(=O)N3N=C(c4ccc(Br)cc4)CC3c3ccc(F)cc3)SC2=N1 (stereo not given)	nt	-90	nt	-1	11*
COc1ccccc1OCc1nnc(SCC(=O)c2cc(Cl)ccc2OC)o1	-70	26	-36	1	9.5*
Cc1ccc(C)c2[nH]c(=O)c(CCNC(=O)c3cc4ccccc4o3)cc12	-16	30	0	4	8.5*
CN(Cc1nc(-c2cnccn2)no1)C1CC(C)(C)NC(C)(C)C1	nt	nt	nt	18*	3
